Source: article PMC8268672 (Bioorganic Chemistry, 2021)
Values after ≈ are worked out from the molar mass of the structure shown. Read-outs that look alike come from different tables or passages of the source.

Legend:
[1] = tested on: Escherichia coli (ATCC 8739); test: MIC, broth microdilution; assay type: cell-based; details: ATCC8739, read-out: Minimum inhibitory concentration (MIC), EC
In short: (§1)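 Broth microdilution per CLSI in Mueller-Hinton broth, using two-fold serial dilutions of test compound and reference drugs from 512 to 0.25. Bacterial broth cultures were grown 2-6 h to 0.5 McFarland turbidity, then diluted with sterile solution to the final inoculum. MIC is reported in µg/mL.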

[2] = tested on: Pseudomonas aeruginosa (MCCB 0035); test: MIC, broth microdilution; assay type: cell-based; details: read-out: Minimum inhibitory concentration (MIC), PA
In short: as §1

[3] = tested on: Klebsiella aerogenes (NCIM-2098); test: MIC, broth microdilution; assay type: cell-based; details: NCIM2098, read-out: Minimum inhibitory concentration (MIC), KA
In short: (§2)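 Antibacterial MICs by CLSI broth microdilution in Mueller-Hinton broth. Test compounds and standard drugs are serially diluted two-fold from 512 to 0.25. The bacterial broth culture is grown 2-6 h to a 0.5 McFarland turbidity, then adjusted with sterile solution to the final inoculum.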

[4] = tested on: Staphylococcus aureus (ATCC 29213); test: MIC, broth microdilution; assay type: cell-based; details: ATCC29213, read-out: Minimum inhibitory concentration (MIC), SA
In short: as §2

[5] = tested on: Bacillus cereus (NCIM-2458); test: MIC, broth microdilution; assay type: cell-based; details: NCIM2458, read-out: Minimum inhibitory concentration (MIC), BC
In short: as §1

[6] = tested on: Aspergillus niger (NCIM 2191); test: MIC, broth microdilution; assay type: cell-based; details: NCIM2191, read-out: Minimum inhibitory concentration (MIC), AN
In short: (§3)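 Antifungal MICs by CLSI broth microdilution in Sabouraud liquid medium. Test compounds and standard drugs are serially diluted two-fold from 512 to 0.25. The fungal broth culture is grown 24 h at 35 °C to a 0.5 McFarland turbidity, then adjusted with sterile solution to the final inoculum.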

[7] = tested on: Candida albicans (NCIM 2087); test: MIC, broth microdilution; assay type: cell-based; details: NCIM2087, read-out: Minimum inhibitory concentration (MIC), CA
In short: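 CLSI broth microdilution in Sabouraud liquid medium, with test compound two-fold serially diluted from 512 to 0.25. Fungal broth culture grown 24 h at 35 °C to 0.5 McFarland turbidity, then adjusted with sterile solution to a final […] inoculum. MIC expressed in µg/mL.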

[8] = tested on: Aspergillus fumigatus (NCIM 2081); test: MIC, broth microdilution; assay type: cell-based; details: NCIM2081, read-out: Minimum inhibitory concentration (MIC), AF
In short: as §3

[9] = tested on: Cryptococcus neoformans (ATCC 9011); test: MIC, broth microdilution; assay type: cell-based; details: ATCC9011, read-out: Minimum inhibitory concentration (MIC), CN
In short: as §3

[10] = tested on: Escherichia coli (ATCC 8739); test: Agar disk diffusion, inhibition zone; assay type: cell-based; details: 100 µg/8 mm disc, triplicate, mean ± SD
In short: (§4)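 Agar disk diffusion on Mueller-Hinton agar plates seeded with a standard bacterial suspension. Test compound stock in DMSO, diluted with distilled water; 8 mm sterile filter-paper discs soaked in the solution. Ampicillin was the reference. Plates incubated at 35 °C for 24 h, in triplicate. Read-out is the average inhibition-zone diameter (mm) around each disc.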

[11] = tested on: Pseudomonas aeruginosa (MCCB 0035); test: Agar disk diffusion, inhibition zone; assay type: cell-based; details: 100 µg/8 mm disc, triplicate, mean ± SD
[12] = tested on: Salmonella typhimurium (NCIM-2501); test: Agar disk diffusion, inhibition zone; assay type: cell-based; details: 100 µg/8 mm disc, triplicate, mean ± SD
[13] = tested on: Klebsiella aerogenes (NCIM-2098); test: Agar disk diffusion, inhibition zone; assay type: cell-based; details: 100 µg/8 mm disc, triplicate, mean ± SD
[14] = tested on: Staphylococcus aureus (ATCC 29213); test: Agar disk diffusion, inhibition zone; assay type: cell-based; details: 100 µg/8 mm disc, triplicate, mean ± SD
In short: as §4

[15] = tested on: Bacillus cereus (NCIM-2458); test: Agar disk diffusion, inhibition zone; assay type: cell-based; details: 100 µg/8 mm disc, triplicate, mean ± SD
[16] = tested on: Lactobacillus casei (NCIM-2651); test: Agar disk diffusion, inhibition zone; assay type: cell-based; details: 100 µg/8 mm disc, triplicate, mean ± SD
[17] = tested on: Streptococcus pneumonia (ATCC 49619); test: Agar disk diffusion, inhibition zone; assay type: cell-based; details: 100 µg/8 mm disc, triplicate, mean ± SD
[18] = tested on: Aspergillus niger (NCIM 2191); test: Agar disk diffusion, inhibition zone; assay type: cell-based; details: 100 µg/8 mm disc, triplicate, mean ± SD
In short: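 For the fungal strain, discs soaked in test compound solution (DMSO stock diluted with distilled water) sat on seeded Mueller-Hinton agar. Clotrimazole was the reference. Incubation ran 48 h at 35 °C, in triplicate. Zone of growth inhibition recorded in mm as the mean diameter around each disc.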

[19] = tested on: Candida albicans (NCIM 2087); test: Agar disk diffusion, inhibition zone; assay type: cell-based; details: 100 µg/8 mm disc, triplicate, mean ± SD
[20] = tested on: Aspergillus fumigatus (NCIM 2081); test: Agar disk diffusion, inhibition zone; assay type: cell-based; details: 100 µg/8 mm disc, triplicate, mean ± SD
[21] = tested on: Cryptococcus neoformans (ATCC 9011); test: Agar disk diffusion, inhibition zone; assay type: cell-based; details: 100 µg/8 mm disc, triplicate, mean ± SD
S. aureus DNA gyrase = S. aureus DNA gyrase (Staphylococcus aureus, UniProt P0A0K8+P20831); test: DNA Gyrase inhibition assay; assay type: biochemical
Vaccinia virus = test: microbe, parasite or virus in culture; assay type: cell-based; details: Orthopoxvirus vaccinia, HEL, read-out: Antiviral EC50, Vaccinia virus
Adeno virus-2 = test: CPE reduction assay in HEL cells; assay type: cell-based; details: read-out: Antiviral EC50, Adeno virus-2
Human Coronavirus (229E) = test: CPE reduction assay in HEL cells; assay type: cell-based; details: read-out: Antiviral EC50, Human Coronavirus (229E)
Para-influenza-3 virus = test: CPE reduction assay in Vero cells; assay type: cell-based, Parainfluenza-3 virus; details: Vero, read-out: Antiviral EC50, Para-influenza-3 virus
Reovirus-1 = test: CPE reduction assay in Vero cells; assay type: cell-based; details: read-out: Antiviral EC50, Reovirus-1
Sindbis virus = test: CPE reduction assay in Vero cells; assay type: cell-based; details: read-out: Antiviral EC50, Sindbis virus
Coxsackie virus B4 = test: CPE reduction assay in Vero cells; assay type: cell-based; details: Enterovirus B, read-out: Antiviral EC50, Coxsackie virus B4
Punta Toro virus = test: CPE reduction assay in Vero cells; assay type: cell-based; details: read-out: Antiviral EC50, Punta Toro virus
Yellow Fever virus = test: microbe, parasite or virus in culture; assay type: cell-based; details: Yellow fever virus, Vero, read-out: Antiviral EC50, Yellow Fever virus
[22] = tested on: Influenza A/H1N1 A/Ned/378/05; test: CPE reduction assay in MDCK cells; assay type: cell-based; details: Influenza A virus
[23] = tested on: Influenza A/H3N2 A/HK/7/87; test: CPE reduction assay in MDCK cells; assay type: cell-based; details: Influenza A virus
Influenza B B/Ned/537/05 = test: CPE reduction assay in MDCK cells; assay type: cell-based; details: Influenza B virus, read-out: Antiviral EC50, Influenza B B/Ned/537/05, MTS
[24] = tested on: Human embryonic lung (HEL) cells; details: HEL cell cultures; microscopically detectable alteration of normal cell morphology
Vero cells = details: Vero cell cultures; microscopically detectable alteration of normal cell morphology
[25] = tested on: Madin Darby canine kidney (MDCK) cells; details: dog
MT4 cells = details: MT4 cell cultures; colorimetric MTT cell viability assay
[26] = read-out: Antiviral EC50, Influenza A/H1N1 A/Ned/378/05, MTS
[27] = read-out: Antiviral EC50, Influenza A/H1N1 A/Ned/378/05, visual CPE score
[28] = read-out: Antiviral EC50, Influenza A/H3N2 A/HK/7/87, MTS
[29] = read-out: Antiviral EC50, Influenza A/H3N2 A/HK/7/87, visual CPE score

S. aureus DNA gyrase, sequence (P20831 whole entry): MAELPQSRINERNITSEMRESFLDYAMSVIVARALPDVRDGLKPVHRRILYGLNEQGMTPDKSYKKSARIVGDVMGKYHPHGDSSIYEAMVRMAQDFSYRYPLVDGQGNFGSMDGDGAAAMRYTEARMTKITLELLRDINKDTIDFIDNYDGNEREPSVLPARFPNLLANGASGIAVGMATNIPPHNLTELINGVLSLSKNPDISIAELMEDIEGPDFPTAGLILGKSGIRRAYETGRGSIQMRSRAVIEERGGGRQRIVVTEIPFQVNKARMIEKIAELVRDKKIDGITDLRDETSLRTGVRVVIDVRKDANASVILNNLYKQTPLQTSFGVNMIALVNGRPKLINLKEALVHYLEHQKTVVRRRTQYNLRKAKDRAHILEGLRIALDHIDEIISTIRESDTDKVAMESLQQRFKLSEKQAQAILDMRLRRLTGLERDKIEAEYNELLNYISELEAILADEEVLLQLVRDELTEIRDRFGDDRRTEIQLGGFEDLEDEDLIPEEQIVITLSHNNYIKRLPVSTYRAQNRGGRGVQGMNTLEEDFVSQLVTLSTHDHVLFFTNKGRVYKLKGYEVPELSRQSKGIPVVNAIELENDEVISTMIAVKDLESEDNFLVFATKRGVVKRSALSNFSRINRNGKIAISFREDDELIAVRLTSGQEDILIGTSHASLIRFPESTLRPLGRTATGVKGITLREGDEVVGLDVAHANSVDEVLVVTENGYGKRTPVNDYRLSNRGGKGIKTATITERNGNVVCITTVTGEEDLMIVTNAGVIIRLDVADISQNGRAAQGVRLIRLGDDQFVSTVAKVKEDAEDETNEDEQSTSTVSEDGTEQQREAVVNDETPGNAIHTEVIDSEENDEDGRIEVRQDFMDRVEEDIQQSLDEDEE
S. aureus DNA gyrase, sequence (P0A0K8 whole entry): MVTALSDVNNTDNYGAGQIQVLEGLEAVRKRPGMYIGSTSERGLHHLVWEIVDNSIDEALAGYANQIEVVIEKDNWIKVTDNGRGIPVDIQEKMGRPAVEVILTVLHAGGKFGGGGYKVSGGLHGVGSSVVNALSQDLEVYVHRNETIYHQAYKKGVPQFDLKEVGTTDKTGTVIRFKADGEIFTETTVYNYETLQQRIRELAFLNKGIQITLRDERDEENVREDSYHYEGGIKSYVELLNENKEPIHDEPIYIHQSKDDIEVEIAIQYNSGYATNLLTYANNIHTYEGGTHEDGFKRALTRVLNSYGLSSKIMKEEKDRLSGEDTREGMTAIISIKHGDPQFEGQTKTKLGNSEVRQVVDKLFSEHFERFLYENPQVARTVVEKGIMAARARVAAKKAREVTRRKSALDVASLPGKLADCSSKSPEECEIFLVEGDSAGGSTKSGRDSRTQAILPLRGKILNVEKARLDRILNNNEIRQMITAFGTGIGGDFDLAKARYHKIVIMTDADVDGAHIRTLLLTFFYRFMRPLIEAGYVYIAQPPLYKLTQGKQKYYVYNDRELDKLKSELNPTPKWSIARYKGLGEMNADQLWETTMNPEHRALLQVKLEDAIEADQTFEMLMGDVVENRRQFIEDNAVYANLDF

Row | SMILES | MIC [1] | MIC [2] | MIC [3] | MIC [4] | MIC [5] | MIC [6] | MIC [7] | MIC [8] | MIC [9] | Diameter of growth inhibition zone, EC [10] | Diameter of growth inhibition zone, PA [11] | Diameter of growth inhibition zone, ST [12] | Diameter of growth inhibition zone, KA [13] | Diameter of growth inhibition zone, SA [14] | Diameter of growth inhibition zone, BC [15] | Diameter of growth inhibition zone, LC [16] | Diameter of growth inhibition zone, SP [17] | Diameter of growth inhibition zone, AN [18] | Diameter of growth inhibition zone, CA [19] | Diameter of growth inhibition zone, AF [20] | further results
1 | Cc1ccc(S(=O)(=O)N2C(=O)CSC2c2ccc(F)cc2)cc1 (stereo not shown) [5j, 2-(4-Fluorophenyl)-3-[(4-methylphenyl)sulfonyl]-1,3-thiazolidin-4-one] | 2 µg/mL (≈ 5.69 µM) | 2 µg/mL (≈ 5.69 µM) | 16 µg/mL (≈ 45.5 µM) | 4 µg/mL (≈ 11.4 µM) | 8 µg/mL (≈ 22.8 µM) | 8 µg/mL (≈ 22.8 µM) | 4 µg/mL (≈ 11.4 µM) | 4 µg/mL (≈ 11.4 µM) | 4 µg/mL (≈ 11.4 µM) | 25.9 ± 0.32 mm | 25 ± 1.5 mm | 18 ± 0.3 mm | 14 ± 0.94 mm | 23 ± 1.1 mm | 18 ± 0.5 mm | 19 ± 0.5 mm | 10 ± 0.6 mm | 19 ± 0.6 mm | 21 ± 0.9 mm | 19 ± 1.2 mm | Diameter of growth inhibition zone, CN [21]: 13 ± 1.5 mm; IC50 (S. aureus DNA gyrase): 4.26 µM
2 | Cc1ccc(S(=O)(=O)N2C(=O)CSC2c2cccc([N+](=O)[O-])c2)cc1 (stereo not shown) [5p, 3-[(4-Methylphenyl)sulfonyl]-2-(3-nitrophenyl)-1,3-thiazolidin-4-one] | 32 µg/mL (≈ 84.6 µM) | 64 µg/mL (≈ 169 µM) | 16 µg/mL (≈ 42.3 µM) | 32 µg/mL (≈ 84.6 µM) | 64 µg/mL (≈ 169 µM) | 8 µg/mL (≈ 21.1 µM) | 4 µg/mL (≈ 10.6 µM) | 8 µg/mL (≈ 21.1 µM) | 2 µg/mL (≈ 5.28 µM) | 16 ± 0.69 mm | 14 ± 1.1 mm | 12 ± 0.1 mm | 14 ± 0.75 mm | 16 ± 0.9 mm | 10 ± 0.4 mm | 12 ± 1.56 mm | 08 ± 0.87 mm | 20 ± 0.9 mm | 22 ± 1.2 mm | 20 ± 1.1 mm | Diameter of growth inhibition zone, CN [21]: 19 ± 1.0 mm; EC50 (Vaccinia virus): > 100 µM; EC50 (Adeno virus-2): > 100 µM; EC50 (Human Coronavirus (229E)): > 100 µM; EC50 (Para-influenza-3 virus): > 100 µM; EC50 (Reovirus-1): > 100 µM; EC50 (Sindbis virus): > 100 µM; EC50 (Coxsackie virus B4): > 100 µM; EC50 (Punta Toro virus): > 100 µM; EC50 (Yellow Fever virus): > 100 µM; EC50 [22, 26]: > 100 µM; EC50 [22, 27]: > 100 µM; EC50 [23, 28]: > 100 µM; EC50 [23, 29]: > 100 µM; EC50 (Influenza B B/Ned/537/05): > 100 µM; Minimum cytotoxic conc. [24]: >100 µM; Minimum cytotoxic conc. (Vero cells): >100 µM; Cytotoxicity, Minimum cytotoxic conc. [25]: >100 µM; Minimum cytotoxic conc. (MT4 cells): >125 µM
3 | Cc1ccc(S(=O)(=O)N2C(=O)CSC2c2ccccc2Cl)cc1 (stereo not shown) [5e, 2-(2-Chlorophenyl)-3-[(4-methylphenyl)sulfonyl]-1,3-thiazolidin-4-one] | 16 µg/mL (≈ 43.5 µM) | 32 µg/mL (≈ 87 µM) | 32 µg/mL (≈ 87 µM) | 64 µg/mL (≈ 174 µM) | 64 µg/mL (≈ 174 µM) | 32 µg/mL (≈ 87 µM) | 32 µg/mL (≈ 87 µM) | 64 µg/mL (≈ 174 µM) | 16 µg/mL (≈ 43.5 µM) | 19 ± 0.69 mm | 18 ± 0.55 mm | 10 ± 0.72 mm | 12 ± 0.5 mm | 17 ± 3.6 mm | 10 ± 0.7 mm | 14 ± 0.3 mm | 10 ± 1.32 mm | 10.2 ± 0.9 mm | 10.8 ± 1.5 mm | 9.6 ± 1.2 mm | Diameter of growth inhibition zone, CN [21]: 12 ± 0.9 mm; EC50 (Vaccinia virus): > 100 µM; EC50 (Adeno virus-2): > 100 µM; EC50 (Human Coronavirus (229E)): > 100 µM; EC50 (Para-influenza-3 virus): > 100 µM; EC50 (Reovirus-1): > 100 µM; EC50 (Sindbis virus): > 100 µM; EC50 (Coxsackie virus B4): > 100 µM; EC50 (Punta Toro virus): > 100 µM; EC50 (Yellow Fever virus): > 100 µM; EC50 [22, 26]: > 100 µM; EC50 [22, 27]: > 100 µM; EC50 [23, 28]: > 100 µM; EC50 [23, 29]: > 100 µM; EC50 (Influenza B B/Ned/537/05): > 100 µM; Minimum cytotoxic conc. [24]: >100 µM; Minimum cytotoxic conc. (Vero cells): >100 µM; Cytotoxicity, Minimum cytotoxic conc. [25]: >100 µM; Minimum cytotoxic conc. (MT4 cells): >125 µM
